Results taken from ChEMBL document CHEMBL4011603, “Synthesis of clarithromycin ketolides chemically modified at the unreactive C10-methyl group” (2017).
≈ marks a conversion by molar mass, not a printed value.

Tests used:
Streptococcus pneumoniae [1] = test: Antibacterial activity against macrolide-resistant Streptococcus pneumoniae BAA1402 expressing mef gene by broth microdilution method; type: functional
Summary of the method: (§1)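 Standard broth microdilution for MIC against respiratory-pathogen strains, reported in μg/mL, with clarithromycin included as the reference macrolide.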

Streptococcus pneumoniae [2] = test: Antibacterial activity against macrolides/lincosamides/streptogramines resistant Streptococcus pneumoniae 3914 by broth microdilution method; type: functional; summary of the method: as §1
Staphylococcus aureus [3] = test: Antibacterial activity against Staphylococcus aureus ATCC 29213 by broth microdilution method; type: functional
Summary of the method: (§2)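 Standard broth microdilution; the endpoint is the minimal inhibitory concentration, reported in μg/mL. Clarithromycin is the reference macrolide. Strains are respiratory-pathogen isolates of S. pneumoniae and S. aureus.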

Streptococcus pneumoniae [4] = test: Antibacterial activity against Streptococcus pneumoniae ATCC 4961 by broth microdilution method; type: functional; summary of the method: as §2
Streptococcus pneumoniae [5] = test: Antibacterial activity against macrolides/lincosamides/streptogramines-resistant Streptococcus pneumoniae BAA1407 expressing mef and erm genes by broth microdilution method
Staphylococcus aureus [6] = test: Antibacterial activity against constitutively macrolides/lincosamides/streptogramines-resistant Staphylococcus aureus ND048910 expressing erm gene by broth microdilution method; type: functional; summary of the method: as §1
Staphylococcus aureus [7] = test: Antibacterial activity against inducibly macrolides/lincosamides/streptogramines-resistant Staphylococcus aureus BAA977 expressing erm gene by broth microdilution method; type: functional; summary of the method: as §1
Staphylococcus aureus [8] = test: Antibacterial activity against macrolide-resistant Staphylococcus aureus BAA976 expressing mef gene by broth microdilution method; type: functional; summary of the method: as §1

| Compound | MIC (Streptococcus pneumoniae [1]) [mg/L] | MIC (Streptococcus pneumoniae [2]) [mg/L] | MIC (Staphylococcus aureus [3]) [mg/L] | MIC (Streptococcus pneumoniae [4]) [mg/L] | MIC (Streptococcus pneumoniae [5]) [mg/L] | MIC (Staphylococcus aureus [6]) [mg/L] | MIC (Staphylococcus aureus [7]) [mg/L] | MIC (Staphylococcus aureus [8]) [mg/L] |
| --- | --- | --- | --- | --- | --- | --- | --- | --- |
| CC[C@H]1OC(=O)[C@H](C)C(=O)[C@H](C)[C@@H](O[C@@H]2O[C@H](C)C[C@H](N(C)C)[C@H]2OC(C)=O)[C@](C)(OC)C[C@@H](C)C(=O)[C@]2(CC=NN2)[C@H]2NC(=O)O[C@]12C | 0.25 (≈ 0.36 µM) | 16 (≈ 23 µM) | 2 (≈ 2.88 µM) | 0.06 (≈ 0.0864 µM) | 64 (≈ 92.1 µM) | > 128 | 2 (≈ 2.88 µM) | 2 (≈ 2.88 µM) |
| CC[C@H]1OC(=O)[C@H](C)C(=O)[C@H](C)[C@@H](O[C@@H]2O[C@H](C)C[C@H](N(C)C)[C@H]2O)[C@](C)(OC)C[C@@H](C)C(=O)[C@H](CNCc2ccccc2)[C@H]2N(C)C(=O)O[C@]12C | 1 (≈ 1.37 µM) | < 128 | 16 (≈ 21.9 µM) | 0.25 (≈ 0.342 µM) | 64 (≈ 87.4 µM) | > 64 | 16 (≈ 21.9 µM) | 32 (≈ 43.7 µM) |
| CC[C@H]1OC(=O)[C@H](C)C(=O)[C@H](C)[C@@H](O[C@@H]2O[C@H](C)C[C@H](N(C)C)[C@H]2OC(C)=O)[C@](C)(OC)C[C@@H](C)C(=O)[C@H](CNCc2ccccc2)[C@H]2NC(=O)O[C@@]21C | < 0.0072 | 64 (≈ 84.2 µM) | 0.25 (≈ 0.329 µM) | < 0.007 | – | > 64 | 1 (≈ 1.32 µM) | 0.5 (≈ 0.658 µM) |
| CCOC(=O)C(C[C@H]1C(=O)[C@H](C)C[C@@](C)(OC)[C@H](O[C@@H]2O[C@H](C)C[C@H](N(C)C)[C@H]2OC(C)=O)[C@@H](C)C(=O)[C@@H](C)C(=O)O[C@H](CC)[C@@]2(C)OC(=O)N[C@H]12)C(=O)OCC | 0.125 (≈ 0.154 µM) | 4 (≈ 4.92 µM) | 0.25 (≈ 0.308 µM) | 0.06 (≈ 0.0738 µM) | 128 (≈ 157 µM) | > 128 | 0.5 (≈ 0.615 µM) | 0.5 (≈ 0.615 µM) |
| C=C1C(=O)[C@H](C)C[C@@](C)(OC)[C@H](O[C@@H]2O[C@H](C)C[C@H](N(C)C)[C@H]2OC(C)=O)[C@@H](C)C(=O)[C@@H](C)C(=O)O[C@H](CC)[C@@]2(C)OC(=O)N(Cc3ccccc3)[C@H]12 | 0.125 (≈ 0.168 µM) | 2 (≈ 2.69 µM) | 1 (≈ 1.35 µM) | < 0.07 | 64 (≈ 86.1 µM) | 64 (≈ 86.1 µM) | 2 (≈ 2.69 µM) | 2 (≈ 2.69 µM) |
| CC[C@H]1OC(=O)[C@H](C)C(=O)[C@H](C)[C@@H](O[C@@H]2O[C@H](C)C[C@H](N(C)C)[C@H]2OC(C)=O)[C@](C)(OC)C[C@@H](C)C(=O)[C@H](CNCc2cccnc2)[C@H]2NC(=O)O[C@@]21C | 0.06 (≈ 0.0789 µM) | 4 (≈ 5.26 µM) | 1 (≈ 1.31 µM) | 0.015 (≈ 0.0197 µM) | 64 (≈ 84.1 µM) | > 64 | 4 (≈ 5.26 µM) | 2 (≈ 2.63 µM) |
| CC[C@H]1OC(=O)[C@H](C)[C@@H](O)[C@H](C)[C@@H](O[C@@H]2O[C@H](C)C[C@H](N(C)C)[C@H]2OC(C)=O)[C@](C)(OC)C[C@@H](C)C(=O)/C(Cc2ccccc2)=C/[C@]1(C)O | 0.5 (≈ 0.725 µM) | 64 (≈ 92.8 µM) | 16 (≈ 23.2 µM) | 0.25 (≈ 0.362 µM) | > 64 | > 64 | 32 (≈ 46.4 µM) | 16 (≈ 23.2 µM) |
| C=C1C(=O)[C@H](C)C[C@@](C)(OC)[C@H](O[C@@H]2O[C@H](C)C[C@H](N(C)C)[C@H]2OC(C)=O)[C@@H](C)C(=O)[C@@H](C)C(=O)O[C@H](CC)[C@@]2(C)OC(=O)N[C@H]12 | 2 (≈ 3.06 µM) | 128 (≈ 196 µM) | 32 (≈ 49 µM) | 1 (≈ 1.53 µM) | > 64 | > 64 | 64 (≈ 98 µM) | 64 (≈ 98 µM) |
| CC[C@H]1OC(=O)[C@H](C)[C@@H](O[C@H]2C[C@@](C)(OC)[C@@H](O)[C@H](C)O2)[C@H](C)[C@@H](O[C@@H]2O[C@H](C)C[C@H](N(C)C)[C@H]2O)[C@](C)(OC)C[C@@H](C)C(=O)[C@H](C)[C@@H](O)[C@]1(C)O [CLARITHROMYCIN] | 2 (≈ 2.67 µM) | > 16 | 0.125 (≈ 0.167 µM) | 0.015 (≈ 0.0201 µM) | > 8 | > 64 | > 64 | 64 (≈ 85.6 µM) |
